The text below walks through data of ChEMBL document CHEMBL1132283, “Further studies on the Dmt-Tic pharmacophore: hydrophobic substituents at the C-terminus endow delta antagonists to manifest mu agonism or mu antagonism” (J Med Chem, 1999).

SMILES strings stand for the structures. Where a SMILES comes first, the peptide text is derived from it. [ ]: non-standard residue; d: D form. The star is where a group is joined. Dmt = Cc1cc(O)cc(C)c1C[C@H](N)C(=O)O; Tic = O=C(O)[C@@H]1Cc2ccccc2CN1; NHtBu = CC(C)(C)N*; NHNH2 = NN*

The species entered for assay [1] is Cavia porcellus. The assay is described as follows: Antagonistic functional bioactivity against […]-receptor from guinea pig ileum(GPI). The settings on record: for Kb: read-out: pA2 (converted).
Assay [2] is filed under the species Mus musculus. The assay is described as follows: Antagonistic functional bioactivity against delta-receptor from mouse vas deferens(MVD). The note with it: for Kb: read-out: pA2 (converted).
Assay [3] concerns the target T1, Delta-type opioid receptor (Rattus norvegicus, UniProt P33533). The assay is described as follows: Binding affinity at Opioid receptor delta 1 from rat brain synaptosomal preparations by [3H]N,N-(Me)2-Dmt-Tic-OH displacement. A digest of the protocol:
(§1)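 Nonspecific binding was set with 2 μM unlabeled peptide, followed by GF/C filtration. Duplicates at 5–9 doses, ≥3 preparations; Ki by Cheng–Prusoff, mean ± SEM.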

In assay [4] the target is T1, Delta-type opioid receptor. The assay is described as follows: Binding affinity at Opioid receptor delta 1 from rat brain synaptosomal preparations by H-Dmt-Tic-OH displacement.
The target in the next assay is Mu-type opioid receptor (Rattus norvegicus, UniProt P33535). The assay is described as follows: Binding affinity at Opioid receptor mu 1 from rat brain synaptosomal preparations by [3H]DAGO displacement. A digest of the protocol: as §1
Mu-type opioid receptor, sequence (P33535 whole entry): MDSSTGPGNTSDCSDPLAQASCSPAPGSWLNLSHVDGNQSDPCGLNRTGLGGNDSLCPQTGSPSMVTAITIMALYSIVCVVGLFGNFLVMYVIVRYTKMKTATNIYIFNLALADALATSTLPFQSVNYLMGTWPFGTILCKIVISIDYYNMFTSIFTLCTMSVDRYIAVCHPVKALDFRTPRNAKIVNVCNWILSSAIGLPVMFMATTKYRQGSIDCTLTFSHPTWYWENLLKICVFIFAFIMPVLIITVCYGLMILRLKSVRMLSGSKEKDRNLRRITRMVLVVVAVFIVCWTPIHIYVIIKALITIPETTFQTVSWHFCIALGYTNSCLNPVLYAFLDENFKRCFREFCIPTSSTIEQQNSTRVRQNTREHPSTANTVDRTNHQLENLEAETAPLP
Assay [5] deals with T2, Opioid receptors; mu & delta (Rattus norvegicus) (UniProt P33533+P33535). The assay is described as follows: Agonist activity ratio (Ki of mu receptors compared to Ki of delta receptors). It is filed as functional.
T2 sequence (P33533 whole entry, looked up): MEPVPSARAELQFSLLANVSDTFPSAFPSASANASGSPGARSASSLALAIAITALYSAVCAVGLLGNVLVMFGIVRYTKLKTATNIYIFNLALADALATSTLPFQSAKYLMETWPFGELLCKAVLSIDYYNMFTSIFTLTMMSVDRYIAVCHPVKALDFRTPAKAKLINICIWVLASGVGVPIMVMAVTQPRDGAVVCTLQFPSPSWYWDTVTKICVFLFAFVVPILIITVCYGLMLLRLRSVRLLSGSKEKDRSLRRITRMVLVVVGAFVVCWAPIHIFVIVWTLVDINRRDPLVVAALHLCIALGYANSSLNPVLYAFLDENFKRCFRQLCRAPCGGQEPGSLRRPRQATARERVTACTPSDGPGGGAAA
T2 sequence (P33535 whole entry, looked up): as the sequence (P33535 whole entry) above
Assay [6] concerns the target T2, Opioid receptors; mu & delta (Rattus norvegicus). The assay is described as follows: Antagonistic activity ratio (Ki of mu receptors compared to Ki of delta receptors). Format: functional.
Assay [7] is filed under the species Cavia porcellus. The assay is described as follows: Antagonistic functional bioactivity against […]-receptor from guinea pig ileum(GPI).
For assay [8], the species on record is Mus musculus. The assay is described as follows: Antagonistic functional bioactivity against delta-receptor from mouse vas deferens(MVD). The note with it: for Kb: read-out: pA2 (converted).

T1 sequence (P33533 whole entry): as the sequence (P33533 whole entry, looked up) above

What is called EC50 is the midpoint of the concentration-response curve. High values mean lower potency in that assay, low ones higher potency in that assay. The compound `Cc1cc(O)cc(C)c1C[C@H](N)C(=O)N1Cc2ccccc2C[C@H]1CC(=O)O` displayed a concentration for a half-maximal effect (EC50) in the assay listed under Cavia porcellus [1] of more than 10000 nM. In the assay filed under Mus musculus [2], the Ke came to 1.41 nM and the Kb is 1.58 nM.
As usually defined, the Ki is a dissociation constant, usually derived from enzyme kinetics or from competition with a known ligand. A higher Ki goes with lower affinity. Take `Cc1cc(O)cc(C)c1C[C@@H](C(=O)N1Cc2ccccc2C[C@@H]1C(=O)NC12C[C@H]3C[C@@H](C1)C[C@@H](C2)C3)N(C)C`: in the assay filed under Cavia porcellus [1], a half-maximal response (EC50) required 4480 nM. The Ke in the assay filed under Mus musculus [2] is given as 128 nM. The Kb in the assay filed under Mus musculus [2] was 123 nM. For the same compound, the Ki in assay [3] came out at 140 nM; in assay [4], 120 nM; on Mu-type opioid receptor, 50.5 nM. Moreover, the Ratio in [5] is 0.36; in [6], 0.42.
As for `Cc1cc(O)cc(C)c1C[C@H](N)C(=O)N1Cc2ccccc2C[C@H]1C(=O)NC12C[C@H]3C[C@@H](C1)C[C@@H](C2)C3`, the figures for the EC50 in the assay filed under Cavia porcellus [1] and in the assay filed under Mus musculus [2] were 36 nM and 870 nM, respectively. The compound also came in with a Ke in the assay filed under Mus musculus [2] of more than 10000 nM. In addition, the Ki amounted to 0.26 nM in [3], 1.01 nM in assay [4] and 0.76 nM on Mu-type opioid receptor. In addition, the Ratio in assay [5] is 3; in assay [6], 0.8.
With `Cc1cc(O)cc(C)c1CC(CN)C(=O)N1Cc2ccccc2C[C@H]1C(=O)O` (stereo not given in full), the figures for the Ratio in [5] and in assay [6] were 155 and 4, respectively.
`Cc1cc(O)cc(C)c1C[C@H](N)C(=O)N1Cc2ccccc2C[C@H]1C(=O)NC(C)(C)C` (H-[Dmt]-[Tic]-NHtBu): the EC50 in the assay filed under Cavia porcellus [1] stood at 1040 nM. The Ke in the assay listed under Mus musculus [2] was determined as 1.74 nM. The Kb in the assay listed under Mus musculus [2] is 5.75 nM. In addition, the results for the Ratio in assay [5] and in [6] were 14 and 6, respectively.
`COC(=O)[C@H](C)NC(=O)[C@@H]1Cc2ccccc2CN1C(=O)[C@@H](N)Cc1c(C)cc(O)cc1C` (H-[Dmt]-[Tic]-Ala-OMe): the Ratio worked out at 48 in assay [5] and 83 in [6].
`Cc1cc(O)cc(C)c1C[C@@H](C(=O)N1Cc2ccccc2C[C@H]1C(=O)O)N1CCCC1` had an EC50 in the assay filed under Cavia porcellus [1] of more than 10000 nM. In the assay filed under Mus musculus [2], this compound returned a Ke of 121 nM. The Kb in the assay filed under Mus musculus [2] is 126 nM. For the same compound, the figures for the Ratio in assay [5] and in assay [6] were 502 and 573, respectively.
For `CNC(=O)[C@@H]1Cc2ccccc2CN1C(=O)[C@H](Cc1c(C)cc(O)cc1C)N(C)C`, the concentration for a half-maximal effect (EC50) in the assay filed under Cavia porcellus [1] is more than 10000 nM. Also, the Ke is 0.39 nM in the assay filed under Cavia porcellus [1] and 0.41 nM in the assay listed under Mus musculus [2]. The Kb is 389 nM in the assay listed under Cavia porcellus [1] and 0.407 nM in the assay listed under Mus musculus [2]. In addition, the Ratio in [5] turned out to be 669; in assay [6], 1270.
`Cc1cc(O)cc(C)c1C[C@H](N)C(=O)N1Cc2ccccc2C[C@@H]1C(=O)NC12C[C@H]3C[C@@H](C1)C[C@@H](C2)C3`: the concentration for a half-maximal effect (EC50) in the assay listed under Cavia porcellus [1] was found to be 1680 nM. The same compound yielded a Ke in the assay listed under Mus musculus [2] of more than 10000 nM. The Ki was determined as 24.5 nM in assay [3], 70.3 nM in [4] and 0.26 nM on Mu-type opioid receptor. Moreover, the Ratio worked out at 0.01 in assay [5] and 0.004 in [6].
As for `Cc1cc(O)cc(C)c1C[C@@H](C(=O)N1Cc2ccccc2C[C@H]1C(=O)O)N1CCCCC1`, the EC50 in the assay filed under Cavia porcellus [1] was more than 10000 nM. The compound further displayed a Ke in the assay listed under Mus musculus [2] of 49 nM. Also, the Kb in the assay listed under Mus musculus [2] is 49 nM. Further, the Ratio in assay [5] was 1730; in [6], 2760.
As for `COC(=O)[C@@H]1Cc2ccccc2CN1C(=O)[C@@H](N)Cc1c(C)cc(O)cc1C` (H-[Dmt]-[Tic]-OMe), the figures for the Ratio in [5] and in assay [6] were 44 and 0.8, respectively.
`Cc1cc(O)cc(C)c1C[C@@H](C(=O)N1Cc2ccccc2C[C@H]1C(=O)NC12C[C@H]3C[C@@H](C1)C[C@@H](C2)C3)N(C)C` returned an EC50 in the assay filed under Cavia porcellus [1] of 16 nM. This compound registered a Ke in the assay filed under Mus musculus [2] of 0.87 nM. In the assay filed under Mus musculus [2], the Kb is 0.871 nM. For the same compound, the Ki in assay [3] is 0.16 nM; in assay [4] it was 0.12 nM; on Mu-type opioid receptor, 1.12 nM. For the same compound, the Ratio is 7 in assay [5] and 9 in [6].
Take `Cc1cc(O)cc(C)c1C[C@H](N)C(=O)N1Cc2ccccc2C[C@H]1C(=O)NN` (H-[Dmt]-[Tic]-NHNH2): the Ratio was found to be 86 in assay [5] and 2 in [6].
For the compound `CNC(=O)[C@@H]1Cc2ccccc2CN1C(=O)[C@@H](N)Cc1c(C)cc(O)cc1C` (H-[Dmt]-[Tic]-NHMe), in the assay filed under Cavia porcellus [1], the EC50 is more than 10000 nM, the Ke was determined as 1.15 nM and the Kb is 1150 nM. Also, in the assay listed under Mus musculus [2], the EC50 was found to be 21200 nM and the Ke was more than 10000 nM.
In turn, `Cc1cc(O)cc(C)c1C[C@H](N)C(=O)N1Cc2ccccc2C[C@H]1C(=O)Nc1nn[nH]n1` gave a concentration giving a half-maximal response (EC50) in the assay listed under Cavia porcellus [7] of 8200 nM. Also, in the assay filed under Mus musculus [8], the Ke was 36.3 nM and the Kb is 36.3 nM. Further, the Ratio in assay [5] stood at 53. The Ratio in assay [6] turned out to be 4.
For the compound `Cc1cc(O)cc(C)c1C[C@@H](C(=O)N1Cc2ccccc2C[C@H]1C(=O)NC(C)(C)C)N(C)C`, in the assay listed under Cavia porcellus [1], the EC50 is more than 10000 nM, the Ke worked out at 0.3 nM and the Kb is 302 nM. In the assay listed under Mus musculus [2], the Ke is recorded as 14.1 nM and the Kb was 14.1 nM.
As to `Cc1cc(O)cc(C)c1C[C@H](N)C(=O)N1Cc2ccccc2C[C@H]1C(=O)N[C@@H](C)C(=O)NC(C)(C)C` (H-[Dmt]-[Tic]-Ala-NHtBu), in the assay listed under Cavia porcellus [1], the 50% effective concentration (EC50) is more than 10000 nM and the Kb is 174 nM. In addition, in the assay listed under Mus musculus [2], the Ke was 0.69 nM and the Kb was 0.692 nM. In assay [5], the Ratio is 61. The Ratio in [6] came out at 48.
In the case of `Cc1cc(O)cc(C)c1C[C@H](N)C(=O)N1Cc2ccccc2C[C@H]1C(=O)N[C@@H](C)C(=O)NC12C[C@H]3C[C@@H](C1)C[C@@H](C2)C3`, a half-maximal response in the assay filed under Cavia porcellus [1] (EC50) required 1000 nM. The Ke in the assay listed under Mus musculus [2] came out at 0.51 nM. The Kb in the assay filed under Mus musculus [2] is 0.513 nM. In addition, the inhibition constant (Ki) in assay [3] was determined as 0.073 nM; in assay [4], 0.04 nM; on Mu-type opioid receptor, 2.52 nM.
With `Cc1cc(O)cc(C)c1C[C@@H](C(=O)N1Cc2ccccc2C[C@H]1C(=O)O)n1cccc1`, the concentration for a half-maximal effect (EC50) in the assay filed under Cavia porcellus [7] is more than 10000 nM. Also, in the assay listed under Mus musculus [8], the Ke was 408 nM and the Kb was 407 nM. Further, the Ratio in assay [5] turned out to be 338. Further, the Ratio in assay [6] was found to be 562.
Consider `CNC(=O)[C@H](C)NC(=O)[C@@H]1Cc2ccccc2CN1C(=O)[C@@H](N)Cc1c(C)cc(O)cc1C` (H-[Dmt]-[Tic]-Ala-NHMe), for which the concentration for a half-maximal effect (EC50) stood at 290 nM in the assay listed under Cavia porcellus [1] and 1290 nM in the assay filed under Mus musculus [2]. Moreover, the Ratio turned out to be 100 in assay [5] and 47 in [6].
